pIC50: −log10 of the molar value. Active and inactive are the calls of the source. The rule behind the calls is not given here.

For series [1], the target named is T1, Protein cereblon/Bromodomain-containing protein 4/Cullin-4A (Homo sapiens) (UniProt O60885+Q96SW2+Q13619). In words: Protac activity at cereblon/cullin 4A/BRD4 in human RS4:11 cells assessed as BRD4 degradation at 10 pM after 3 hrs by Western blot analysis. The class given is cell-based. (In general: A western blot detects proteins with antibodies after separation by electrophoresis.)

Series [2] has as its system RS4-11. In words: Growth inhibition of human RS4:11 cells after 96 hrs by CCK8 assay. In kind it is functional, cell-based. To be noted: RS4-11, 96 h.
In series [3] the test system is Mus musculus. The series is described as follows: In vivo Protac activity at cereblon/cullin/BRD3 in tumor of human RS4:11 cells xenografted in SCID mouse assessed as reduction in BRD3 protein expression at 1 to 5 mg/kg, iv administered as single dose and measured at 1 to 6 hrs post dose by Western blot analysis. The class given is functional, organism-based. In outline:
(§1)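 SCID mice bearing subcutaneous RS4;11 tumors were given a single intravenous dose of 1 or 5 mg/kg. Tumors were harvested at 1, 6 and 24 h, two mice per time point. Tissue was ground in liquid nitrogen and lysed in CST buffer with protease inhibitors. 20 µg lysate per lane was probed for BRD2, BRD3, BRD4, c-Myc and cleaved PARP, with GAPDH as loading control.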
In general terms: In xenograft studies the graft and the host belong to different species.

For series [4], the system named is MV4-11. In words: Induction of apoptosis in human MV4-11 cells after 24 to 48 hrs by Annexin V/propidium iodine-double staining-based flow cytometry. In kind it is functional, cell-based. In outline: (§2)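 Leukemia cells were treated for 24 h or 48 h at the indicated concentrations. They were then collected, washed in cold PBS and stained with Annexin V and propidium iodide. Apoptotic fraction was measured by flow cytometry.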
In general terms: In flow cytometry, cells or beads pass a laser one at a time.

Series [5] has as its system Mus musculus. The series is described as follows: In vivo Protac activity at cereblon/cullin/BRD2 in tumor of human RS4:11 cells xenografted in SCID mouse assessed as reduction in BRD2 protein expression at 1 to 5 mg/kg, iv administered as single dose and measured at 1 to 6 hrs by Western blot analysis. In kind it is functional, organism-based. In outline:
as §1

Series [6] in a line: Drug uptake in plasma of SCID mouse xenografted with human RS4:11 cells at 5 mg/kg, iv measured at 6 hrs by LC-MS/MS analysis. To be noted: in vivo, BLD = below limit of detection. The class given is ADME, organism-based. In outline: (§3)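 Female SCID mice with RS4;11 tumors received a single 5 mg/kg intravenous dose in 20% PCP/80% PBS. Plasma (heparin) and tissues were taken at 1, 3 and 6 h, one mouse per time point in duplicate. Plasma was precipitated with acetonitrile containing internal standard. Tissues were homogenized 5:1 in 20% acetonitrile. Quantified by LC-MS/MS against spiked plasma standards (2–2000 ng/mL); values in ng/ml or ng/g.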

Series [7] deals with T2, Protein cereblon/Bromodomain-containing protein 3/Cullin-4A (Homo sapiens) (UniProt Q15059+Q96SW2+Q13619). In words: Protac activity at cereblon/cullin 4A/BRD3 in human RS4:11 cells assessed as BRD3 degradation at 0.5 nM after 3 hrs by Western blot analysis. The class given is cell-based.
The test system of series [8] is MV4-11. The series is described as follows: Induction apoptosis in human MV4-11 cells assessed as caspase-3 activation at 0.3 nM after 24 hrs by Western blot analysis. In kind it is functional, cell-based. In outline: (§4)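 Cells (1.5–2×10^6/well) were treated for 24 h, washed in cold PBS and lysed in RIPA with protease inhibitors. 20 µg lysate was run on 4–20% or 4–12% gels and transferred to PVDF. Blots were probed for cleaved PARP and cleaved caspase 3, with GAPDH as loading control. Detection by ECL.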

The test system of series [9] is RS4-11. In words: Induction apoptosis in human RS4:11 cells assessed as caspase-3 activation at 0.3 nM after 24 hrs by Western blot analysis. The class given is functional, cell-based. In outline: as §4
The subject of series [10] is MV4-11. The series is described as follows: Induction of apoptosis in human MV4-11 cells at 0.1 to 10 uM after 48 hrs by Annexin V/propidium iodine-double staining-based flow cytometry. In kind it is functional, cell-based.
The target in series [11] is T1, Protein cereblon/Bromodomain-containing protein 4/Cullin-4A (Homo sapiens). The series is described as follows: Protac activity at cereblon/cullin 4A/BRD4 in human RS4:11 cells assessed as BRD4 degradation at 0.5 nM after 3 hrs in presence of neddylation inhibitor MLN4924 by Western blot analysis. The class given is cell-based. In outline:
(§5)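 RS4;11 cells were pre-treated for 2 h with DMSO, lenalidomide (10 μM), MLN4924 (1 μM) or MG-132 (20 μM). The degrader was then added at 0.5 nM for 3 h. Lysates were immunoblotted for BRD2, BRD3 and BRD4, with GAPDH as loading control.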

In series [12] the target is T3, Protein cereblon/Bromodomain-containing protein 2/Cullin-4A (Homo sapiens) (UniProt P25440+Q96SW2+Q13619). In words: Protac activity at cereblon/cullin 4A/BRD2 in human RS4:11 cells assessed as BRD2 degradation at 0.5 nM after 3 hrs by Western blot analysis. In kind it is cell-based.
Series [13] deals with RS4-11. The series is described as follows: Antitumor activity against human RS4:11 cells xenografted in SCID mouse assessed tumor regression at 1 to 5 mg/kg, iv administered 3 times per week for 3 weeks. In kind it is functional, organism-based. In outline: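 RS4;11 xenografts: 5×10^6 cells in 50% Matrigel injected subcutaneously on the dorsal side of SCID mice, one tumor per mouse. Randomized to treatment or vehicle at ~100 mm3. Intravenous dosing on several schedules, including 3 times per week for 3 weeks and weekly. Volume = L × W2/2; body weight tracked.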

The target of series [14] is T3, Protein cereblon/Bromodomain-containing protein 2/Cullin-4A (Homo sapiens). In words: Protac activity at cereblon/cullin 4A/BRD2 in human MV4-11 cells assessed as BRD2 degradation at 30 to 100 pM after 3 hrs by Western blot analysis. The class given is cell-based.
Series [15] deals with RS4-11. The series is described as follows: Induction of apoptosis in human RS4:11 cells after 24 to 48 hrs by Annexin V/propidium iodine-double staining-based flow cytometry. In kind it is functional, cell-based. In outline:
as §2

In series [16] the test system is MV4-11. In words: Growth inhibition of human MV4-11 cells after 96 hrs by CCK8 assay. The class given is functional, cell-based. To be noted: MV4-11, 96 h.
In series [17] the target is T3, Protein cereblon/Bromodomain-containing protein 2/Cullin-4A (Homo sapiens). The series is described as follows: Protac activity at cereblon/cullin 4A/BRD2 in human RS4:11 cells assessed as BRD2 degradation at 0.5 nM after 3 hrs in presence of lenalidomide by Western blot analysis. In kind it is cell-based. In outline: as §5
Series [18] has as its target T1, Protein cereblon/Bromodomain-containing protein 4/Cullin-4A (Homo sapiens). The series is described as follows: Protac activity at cereblon/cullin 4A/BRD4 in human RS4:11 cells assessed as BRD4 degradation at 0.5 nM after 3 hrs in presence of proteasome inhibitor MG132 by Western blot analysis. In kind it is cell-based. In outline:
as §5

Series [19] is described as follows: Toxicity in SCID mouse xenografted with human RS4:11 cells at 1 to 5 mg/kg, iv administered 3 times per week for 3 weeks. The class given is organism-based. To be noted: in vivo, 504 h. In outline: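 SCID mice received a subcutaneous dorsal implant of 5×10^6 RS4;11 cells in 50% Matrigel, one tumor per mouse. Mice were randomized at ~100 mm3 into treatment or vehicle groups. Doses were 1, 2.5 or 5 mg/kg three times weekly for 3 weeks, with body weight and signs of toxicity monitored.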

Series [20] deals with T2, Protein cereblon/Bromodomain-containing protein 3/Cullin-4A (Homo sapiens). In words: Protac activity at cereblon/cullin 4A/BRD3 in human RS4:11 cells assessed as BRD3 degradation at 0.5 nM after 3 hrs in presence of lenalidomide by Western blot analysis. The class given is cell-based. In outline: as §5
Series [21] shares this target. In words: Protac activity at cereblon/cullin 4A/BRD3 in human MV4-11 cells assessed as BRD3 degradation at 10 pM after 3 hrs by Western blot analysis. In kind it is cell-based.
Series [22] can be described thus: Drug uptake in heart of SCID mouse xenografted with human RS4:11 cells at 5 mg/kg, iv measured at 6 hrs by LC-MS/MS analysis. The class given is ADME, organism-based. To be noted: in vivo, BLD = below limit of detection. In outline: as §3
For series [23], the target named is Protein cereblon/Eukaryotic peptide chain release factor GTP-binding subunit ERF3A/Cullin-4A (Homo sapiens) (UniProt Q96SW2+Q13619+P15170). In words: Induction of Cereblon/Cullin 4A-mediated-GSPT1 degradation in human RS4:11 cells at 0.01 to 10 nM after 3 hrs by Western blot analysis. In kind it is cell-based.
Chain of Protein cereblon/Eukaryotic peptide chain release factor GTP-binding subunit ERF3A/Cullin-4A (Homo sapiens) (P15170 whole entry, looked up): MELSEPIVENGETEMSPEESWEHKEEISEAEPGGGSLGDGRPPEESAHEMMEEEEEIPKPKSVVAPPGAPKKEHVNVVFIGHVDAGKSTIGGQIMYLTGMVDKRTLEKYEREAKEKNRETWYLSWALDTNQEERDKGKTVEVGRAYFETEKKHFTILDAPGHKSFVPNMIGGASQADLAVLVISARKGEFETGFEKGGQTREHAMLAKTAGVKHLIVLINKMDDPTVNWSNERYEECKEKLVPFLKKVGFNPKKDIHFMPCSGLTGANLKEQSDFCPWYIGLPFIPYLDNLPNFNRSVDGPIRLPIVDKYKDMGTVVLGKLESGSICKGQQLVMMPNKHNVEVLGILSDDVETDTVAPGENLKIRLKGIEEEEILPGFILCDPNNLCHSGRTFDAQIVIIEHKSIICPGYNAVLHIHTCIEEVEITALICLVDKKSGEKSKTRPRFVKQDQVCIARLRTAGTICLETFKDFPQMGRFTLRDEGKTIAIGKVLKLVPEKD
Chain of Protein cereblon/Eukaryotic peptide chain release factor GTP-binding subunit ERF3A/Cullin-4A (Homo sapiens) (Q13619 whole entry, looked up): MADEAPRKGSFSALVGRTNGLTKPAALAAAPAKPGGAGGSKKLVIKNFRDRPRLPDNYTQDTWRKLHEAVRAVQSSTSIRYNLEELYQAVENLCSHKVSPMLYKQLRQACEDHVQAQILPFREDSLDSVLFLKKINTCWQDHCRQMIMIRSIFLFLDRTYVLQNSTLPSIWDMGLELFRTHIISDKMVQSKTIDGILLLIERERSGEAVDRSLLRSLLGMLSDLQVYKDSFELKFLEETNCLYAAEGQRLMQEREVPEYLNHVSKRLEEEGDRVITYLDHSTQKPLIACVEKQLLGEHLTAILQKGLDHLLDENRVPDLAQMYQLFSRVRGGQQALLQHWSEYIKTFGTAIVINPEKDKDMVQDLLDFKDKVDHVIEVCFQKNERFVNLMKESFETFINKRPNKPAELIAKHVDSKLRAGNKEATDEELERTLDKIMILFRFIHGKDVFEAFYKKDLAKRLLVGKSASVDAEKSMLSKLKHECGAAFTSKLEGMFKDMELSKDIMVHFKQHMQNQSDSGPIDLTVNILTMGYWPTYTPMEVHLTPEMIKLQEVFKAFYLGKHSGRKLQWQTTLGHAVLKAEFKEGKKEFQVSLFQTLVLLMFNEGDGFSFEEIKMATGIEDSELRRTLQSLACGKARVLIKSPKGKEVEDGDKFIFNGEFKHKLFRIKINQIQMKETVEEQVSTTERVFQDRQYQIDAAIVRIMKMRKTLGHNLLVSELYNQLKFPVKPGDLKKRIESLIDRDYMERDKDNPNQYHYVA
Chain of Protein cereblon/Eukaryotic peptide chain release factor GTP-binding subunit ERF3A/Cullin-4A (Homo sapiens) (Q96SW2 whole entry, looked up): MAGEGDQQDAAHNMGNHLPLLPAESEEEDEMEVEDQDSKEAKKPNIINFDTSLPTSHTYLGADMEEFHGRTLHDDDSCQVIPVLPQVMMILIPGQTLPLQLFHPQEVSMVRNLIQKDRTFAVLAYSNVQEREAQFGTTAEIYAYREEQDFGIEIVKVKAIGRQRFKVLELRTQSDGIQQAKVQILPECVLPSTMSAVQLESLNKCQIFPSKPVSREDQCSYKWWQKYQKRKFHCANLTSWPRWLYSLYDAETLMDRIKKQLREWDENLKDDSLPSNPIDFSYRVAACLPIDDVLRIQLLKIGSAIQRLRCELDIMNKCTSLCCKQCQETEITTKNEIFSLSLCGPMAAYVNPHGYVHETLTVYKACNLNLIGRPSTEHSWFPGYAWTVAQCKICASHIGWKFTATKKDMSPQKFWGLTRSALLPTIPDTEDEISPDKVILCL

T2 sequence (Q13619 whole entry, looked up): as the sequence (Q13619 whole entry, looked up) above
T2 sequence (Q15059 whole entry, looked up): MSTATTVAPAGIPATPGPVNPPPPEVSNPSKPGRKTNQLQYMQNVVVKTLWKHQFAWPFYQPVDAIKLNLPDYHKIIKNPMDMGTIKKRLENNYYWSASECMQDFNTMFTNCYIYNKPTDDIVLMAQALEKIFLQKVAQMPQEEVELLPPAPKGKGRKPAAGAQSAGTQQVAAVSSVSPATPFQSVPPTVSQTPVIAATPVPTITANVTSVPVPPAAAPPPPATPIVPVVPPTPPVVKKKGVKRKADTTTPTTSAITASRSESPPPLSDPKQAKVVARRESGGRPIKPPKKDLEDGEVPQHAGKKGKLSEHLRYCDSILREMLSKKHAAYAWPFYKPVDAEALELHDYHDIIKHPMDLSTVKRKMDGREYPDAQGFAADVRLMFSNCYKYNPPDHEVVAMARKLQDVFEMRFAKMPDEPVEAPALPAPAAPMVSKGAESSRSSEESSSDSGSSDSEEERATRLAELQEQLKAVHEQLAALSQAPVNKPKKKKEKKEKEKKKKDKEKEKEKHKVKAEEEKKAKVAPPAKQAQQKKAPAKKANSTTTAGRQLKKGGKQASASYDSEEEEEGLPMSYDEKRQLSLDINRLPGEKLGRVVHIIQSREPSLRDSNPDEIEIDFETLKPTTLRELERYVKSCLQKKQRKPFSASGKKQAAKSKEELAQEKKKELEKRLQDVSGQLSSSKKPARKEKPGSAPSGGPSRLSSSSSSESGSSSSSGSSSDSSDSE
T2 sequence (Q96SW2 whole entry, looked up): as the sequence (Q96SW2 whole entry, looked up) above
T3 sequence (P25440 whole entry, looked up): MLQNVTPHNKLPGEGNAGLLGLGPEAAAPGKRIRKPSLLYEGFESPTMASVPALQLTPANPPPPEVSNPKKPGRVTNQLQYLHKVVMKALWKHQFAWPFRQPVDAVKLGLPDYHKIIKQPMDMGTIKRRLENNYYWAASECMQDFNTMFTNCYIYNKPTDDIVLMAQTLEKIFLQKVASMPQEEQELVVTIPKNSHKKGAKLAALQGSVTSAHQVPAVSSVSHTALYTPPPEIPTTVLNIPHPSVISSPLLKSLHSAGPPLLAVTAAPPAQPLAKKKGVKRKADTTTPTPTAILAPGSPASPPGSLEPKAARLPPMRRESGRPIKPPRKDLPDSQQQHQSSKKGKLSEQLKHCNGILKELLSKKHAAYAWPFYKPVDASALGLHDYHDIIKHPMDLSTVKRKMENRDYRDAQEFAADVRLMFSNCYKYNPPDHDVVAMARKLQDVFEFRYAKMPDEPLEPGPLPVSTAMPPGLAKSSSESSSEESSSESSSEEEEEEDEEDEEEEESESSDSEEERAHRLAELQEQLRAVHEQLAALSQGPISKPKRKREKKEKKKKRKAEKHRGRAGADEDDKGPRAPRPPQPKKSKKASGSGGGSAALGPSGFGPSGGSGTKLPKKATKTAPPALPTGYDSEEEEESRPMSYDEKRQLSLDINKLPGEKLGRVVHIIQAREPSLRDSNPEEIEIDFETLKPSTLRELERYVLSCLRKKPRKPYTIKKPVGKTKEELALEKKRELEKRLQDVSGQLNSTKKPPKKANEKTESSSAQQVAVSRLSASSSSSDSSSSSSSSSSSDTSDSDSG
T3 sequence (Q13619 whole entry, looked up): as the sequence (Q13619 whole entry, looked up) above
T3 sequence (Q96SW2 whole entry, looked up): as the sequence (Q96SW2 whole entry, looked up) above

Regarding `Cc1nnc2n1Cc1sc(C#Cc3cnn(CCCC#Cc4cccc5c4CN(C4CCC(=O)NC4=O)C5=O)c3)c(Cc3ccccc3)c1OC2` (stereo not drawn), the result (in [1]; with Mus musculus [3]; in the series on Mus musculus [5]; in series [7]; in the series with MV4-11 [8]; in the series with MV4-11 [10]) was Active. For the same molecule, the result (in series [12]; in the series with RS4-11 [13]; in [14]; in [21]) was Active. Further, the pIC50 in the series with RS4-11 [2] is 10.49; in the series on MV4-11 [16], 11.08. Also, the Activity entry was “Dose-dependent effect” in the series on MV4-11 [4], “Dose-dependent effect” in the series on RS4-11 [15] and “Non-Toxic” in [19]. The Cp result in [6] was “Bld”. For the same molecule, the result (in the series with RS4-11 [9]; in series [11]; in [17]; in series [18]; in series [20]; in series [23]) was inactive. Further, in [22], the Drug uptake entry is on record as “Bld”.

Broadly, the pIC50 is the negative decadic logarithm of the IC50, by convention in mol/L. Higher therefore signals a small IC50.

For the origin of these results see ChEMBL document CHEMBL4382197, “Discovery of QCA570 as an Exceptionally Potent and Efficacious Proteolysis Targeting Chimera (PROTAC) Degrader of the Bromodomain and Extra-Terminal (BET) Proteins Capable of Inducing Complete and Durable Tumor Regression” (J Med Chem, 2018).
